Experimental data published in ChEMBL document CHEMBL1140866, “New pyrazoline bearing 4(3H)-quinazolinone inhibitors of monoamine oxidase: synthesis, biological evaluation, and structural determinants of MAO-A and MAO-B selectivity” (Bioorg Med Chem, 2009).

Columns and labels:
[1] = target: T1, Amine oxidase [flavin-containing] B (Rattus norvegicus, UniProt P19643); assay: Inhibition of MAO-B in rat liver homogenate after 60 mins by Lineweaver-Burke plot; type: tissue-based; conditions: for Activity: rat, 1 h, TDE = time-dependent effect
T1 sequence (P19643 whole entry): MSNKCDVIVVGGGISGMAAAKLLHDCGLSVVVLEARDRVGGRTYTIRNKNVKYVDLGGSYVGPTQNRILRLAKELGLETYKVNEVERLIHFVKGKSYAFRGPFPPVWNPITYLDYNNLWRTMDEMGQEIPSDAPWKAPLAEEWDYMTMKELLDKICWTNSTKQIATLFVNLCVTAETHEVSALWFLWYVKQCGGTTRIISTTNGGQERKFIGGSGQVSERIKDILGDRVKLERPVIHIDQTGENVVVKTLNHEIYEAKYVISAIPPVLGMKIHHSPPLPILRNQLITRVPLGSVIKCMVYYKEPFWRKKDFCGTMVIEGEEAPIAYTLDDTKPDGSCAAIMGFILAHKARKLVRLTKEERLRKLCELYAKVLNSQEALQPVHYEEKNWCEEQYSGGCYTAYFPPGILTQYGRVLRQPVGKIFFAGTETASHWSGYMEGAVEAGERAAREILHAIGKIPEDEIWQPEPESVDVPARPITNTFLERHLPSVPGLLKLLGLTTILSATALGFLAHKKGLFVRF

[2] = target: T1, Amine oxidase [flavin-containing] B; assay: Inhibition of MAO-B in rat liver homogenate after 60 mins by residual activity plot; type: tissue-based
[3] = target: T2, Amine oxidase [flavin-containing] A (Rattus norvegicus, UniProt P21396); assay: Inhibition of MAO-A in rat liver homogenate after 60 mins by residual activity plot; type: tissue-based
T2 sequence (P21396 whole entry): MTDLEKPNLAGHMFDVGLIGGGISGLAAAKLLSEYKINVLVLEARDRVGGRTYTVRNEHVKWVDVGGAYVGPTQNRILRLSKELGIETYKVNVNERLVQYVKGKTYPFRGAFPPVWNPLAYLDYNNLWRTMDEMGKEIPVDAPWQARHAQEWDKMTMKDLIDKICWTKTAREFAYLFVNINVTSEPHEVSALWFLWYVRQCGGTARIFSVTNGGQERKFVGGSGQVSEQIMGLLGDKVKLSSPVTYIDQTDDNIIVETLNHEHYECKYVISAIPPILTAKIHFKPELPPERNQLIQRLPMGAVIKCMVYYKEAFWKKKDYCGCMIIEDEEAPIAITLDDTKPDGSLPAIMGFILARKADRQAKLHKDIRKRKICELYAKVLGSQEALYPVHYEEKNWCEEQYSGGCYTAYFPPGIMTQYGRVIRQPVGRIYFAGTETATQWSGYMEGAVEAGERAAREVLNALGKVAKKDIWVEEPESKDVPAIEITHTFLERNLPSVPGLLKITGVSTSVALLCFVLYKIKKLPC

[4] = target: T2, Amine oxidase [flavin-containing] A; assay: Inhibition of MAO-A in rat liver homogenate after 60 mins by Lineweaver-Burke plot; type: tissue-based; conditions: for Activity: rat, 1 h, TDE = time-dependent effect
[5] = tested on: Mus musculus; assay: Anxiolytic activity in albino mouse assessed as time spent on closed arm at 100 mg/kg, ip by plus-maze test; type: functional; design: unit not given here; conditions: route intraperitoneal
Summary of the method: (§1)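 Mice given compounds i.p. at 100 mg/kg in DMSO/water (1:4), about 0.1 mL, 1 h before testing; controls got 0.1 mL vehicle; n = 7–8. Housed eight per cage, 20 ± 2 °C, 12 h light/dark. Each animal did the plus-maze first, then forced swim.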

[6] = tested on: Mus musculus; assay: Anxiolytic activity in albino mouse assessed as total number of entries into arms at 100 mg/kg, ip by plus-maze test; type: functional; conditions: route intraperitoneal; summary of the method: as §1
[7] = tested on: Mus musculus; assay: Antidepressant activity in albino mouse assessed as immobility time at 100 mg/kg, ip by forced swim test; type: functional; conditions: route intraperitoneal; summary of the method: as §1
[8] = tested on: Mus musculus; assay: Anxiolytic activity in albino mouse assessed as time spent on closed arm at 5 mg/kg, ip by plus-maze test; type: functional; conditions: route intraperitoneal
[9] = tested on: Mus musculus; assay: Anxiolytic activity in albino mouse assessed as total number of entries into arms at 5 mg/kg, ip by plus-maze test; type: functional; conditions: route intraperitoneal
[10] = tested on: Mus musculus; assay: Antidepressant activity in albino mouse assessed as immobility time at 5 mg/kg, ip by forced swim test; type: functional; conditions: route intraperitoneal

| SMILES | Ki [1] | Activity [1] | IC50 [2] | IC50 [3] | Ki [4] | Activity [4] | Activity [5] | arm entries [6] | Activity [7] | Activity [8] | arm entries [9] | Activity [10] |
| --- | --- | --- | --- | --- | --- | --- | --- | --- | --- | --- | --- | --- |
| COc1ccc(C2CC(c3ccccc3)=NN2c2nc3ccccc3c(=O)n2C)cc1 (stereo unspecified) | 9.9 µM | tde | 400 µM | 4.51 µM | 1.03 µM | tde | 162.43 | 5.37 entries | 58% |  |  |  |
| Cc1ccc(C2CC(c3ccccc3)=NN2c2nc3ccccc3c(=O)n2C)cc1 (stereo unspecified) | 7.9 µM | tde | 484 µM | 4.51 µM | 2.56 µM | tde | 178.25 | 3.87 entries | 43.25% |  |  |  |
| Cn1c(N2N=C(c3ccccc3)CC2c2ccc(Br)cc2)nc2ccccc2c1=O (stereo unspecified) | 10.6 µM | tde | 485 µM | 1.68 µM | 1.17 µM | tde | 230 | 3.25 entries | 65.12% |  |  |  |
| O=C(NCCN1CCOCC1)c1ccc(Cl)cc1 [MOCLOBEMIDE] | 10.2 µM |  |  |  |  |  |  |  |  | 250.72% | 6.15 entries | 54.3% |
